# Legend:
# [1] = molecular target: T1, Cannabinoid receptor 2 (Homo sapiens, UniProt P34972); experiment: Agonist activity at human CB2 receptor expressed in mouse AtT20 cells assessed as maximal agonist effect by measuring fluorescence at 10 uM incubated for 60 mins by FLIPR membrane potential assay relative to CP55940; format: functional, cell-based; conditions: filed as agonist
# In short: (§1)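 AtT20 FlpIn cells stably expressing human CB1 or CB2, plated overnight in L-15 with 1% FBS. Loaded 60 min at 37 °C with FLIPR blue membrane potential dye, pH 7.4 buffer. Fluorescence (ex 530/em 565 nm) read every 2 s; 2 min baseline, then drug added. Change in fluorescence versus baseline minus vehicle (DMSO 0.1%/BSA 0.01% final), normalised to 1 μM CP55,940. Response taken at 10 μM where <50% change.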
# [2] = molecular target: T1, Cannabinoid receptor 2; experiment: Agonist activity at CB2 receptor (unknown origin) expressed in human HEK293T cells co-expressing beta-arrestin2 assessed as beta-arrestin2 recruitment by measuring maximal luminescence using furimazine as substrate at 100 uM by Nano-Glo live cell reagent assay relative to CP55940; format: functional, cell-based; conditions: filed as agonist
# In short: (§2)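 βarr2 recruitment by NanoBiT split-luciferase complementation in HEK293T stably expressing CB1-βarr2 or CB2-βarr2. Cells seeded on poly-D-lysine overnight, washed into Opti-MEM. Nano-Glo Live Cell reagent (furimazine) equilibrated 10 min, then compound added and luminescence followed 2 h. […] Value read at highest tested concentration, 100 μM. Duplicates, ≥3 independent experiments.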
# [3] = molecular target: T2, Cannabinoid receptor 1 (Homo sapiens, UniProt P21554); experiment: Agonist activity at human CB1 receptor expressed in mouse AtT20 cells assessed as maximal agonist effect by measuring fluorescence at 10 uM incubated for 60 mins by FLIPR membrane potential assay relative to CP55940; format: functional, cell-based; in short: as §1
# [4] = molecular target: T1, Cannabinoid receptor 2; experiment: Agonist activity at CB2 receptor (unknown origin) expressed in human HEK293T cells co-expressing beta-arrestin2 assessed as beta-arrestin2 recruitment using furimazine as substrate by Nano-Glo live cell reagent assay; format: functional, cell-based
# In short: (§3)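 βarr2 recruitment by NanoBiT split-luciferase complementation in HEK293T stably expressing CB1-βarr2 or CB2-βarr2. Nano-Glo Live Cell reagent (furimazine) equilibrated 10 min before compound, then luminescence monitored continuously 2 h. Stocks in methanol, diluted in MeOH/Opti-MEM. EC50 from four-parameter logistic fit. Duplicates in ≥3 independent experiments.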
# [5] = molecular target: T1, Cannabinoid receptor 2; experiment: Agonist activity at human CB2 receptor expressed in mouse AtT20 cells incubated for 60 mins by FLIPR membrane potential assay; format: functional, cell-based
# [6] = molecular target: T2, Cannabinoid receptor 1; experiment: Agonist activity at CB1 receptor (unknown origin) expressed in human HEK293T cells co-expressing beta-arrestin2 assessed as beta-arrestin2 recruitment using furimazine as substrate by Nano-Glo live cell reagent assay; format: functional, cell-based; in short: as §3
# [7] = molecular target: T1, Cannabinoid receptor 2; experiment: Displacement of [3H]-CP55940 from N-terminal 3HA-tagged human CB2 receptor expressed in human HEK293-EBNA cells incubated for 60 mins by radioligand competitive binding assay based liquid scintillation counter; format: cell-based
# [8] = molecular target: T2, Cannabinoid receptor 1; experiment: Agonist activity at human CB1 receptor expressed in mouse AtT20 cells incubated for 60 mins by FLIPR membrane potential assay; format: functional, cell-based
# [9] = molecular target: T2, Cannabinoid receptor 1; experiment: Agonist activity at CB1 receptor (unknown origin) expressed in human HEK293T cells co-expressing beta-arrestin2 assessed as beta-arrestin2 recruitment by measuring maximal luminescence using furimazine as substrate at 100 uM by Nano-Glo live cell reagent assay relative to CP55940; format: functional, cell-based; in short: as §2
# [10] = molecular target: T2, Cannabinoid receptor 1; experiment: Displacement of [3H]-CP55940 from human CB1 receptor expressed in human HEK293-EBNA cells incubated for 60 mins by radioligand competitive binding assay based liquid scintillation counter; format: cell-based
# [11] = Toxicity in C57BL/6J mouse assessed as reduction in body temperature at 10 mg/kg,ip measured after 2.5 hrs by radio-biotelemetry analysis; format: organism-based; conditions: in vivo
# In short: (§4)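 Male C57BL/6J mice (four per cohort) fitted with intraperitoneal biotelemetry transmitters, 10 days' recovery. Compound in EtOH/polysorbate 80/saline (5:5:90) given i.p. at 10 μL/g after baseline vehicle injection; escalating doses 0.03 to 10 mg/kg, one every three days.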
# [12] = molecular target: T2, Cannabinoid receptor 1; experiment: Agonist activity at human CB1 receptor expressed in mouse AtT20 cells at 10 uM incubated for 60 mins by FLIPR membrane potential assay; format: functional, cell-based; in short: as §1
# [13] = Toxicity in C57BL/6J mouse assessed as reduction in body temperature at 0.1 mg/kg,ip measured after 2.5 hrs by radio-biotelemetry analysis; format: organism-based; conditions: in vivo; in short: as §4
# [14] = Toxicity in C57BL/6J mouse assessed as reduction in body temperature upto 10 mg/kg,ip measured after 2.5 hrs by radio-biotelemetry analysis; format: organism-based; conditions: in vivo; in short: as §4
# T1 sequence (P34972 whole entry): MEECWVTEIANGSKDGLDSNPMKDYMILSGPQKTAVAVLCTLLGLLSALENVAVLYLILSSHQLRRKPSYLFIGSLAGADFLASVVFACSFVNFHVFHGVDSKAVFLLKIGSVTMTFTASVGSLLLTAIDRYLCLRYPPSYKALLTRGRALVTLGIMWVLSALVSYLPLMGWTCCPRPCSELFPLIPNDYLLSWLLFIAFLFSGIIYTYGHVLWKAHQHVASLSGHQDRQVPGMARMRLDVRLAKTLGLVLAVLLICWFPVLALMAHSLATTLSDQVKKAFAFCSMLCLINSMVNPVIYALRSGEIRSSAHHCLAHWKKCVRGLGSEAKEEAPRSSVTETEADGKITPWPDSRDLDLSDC
# T2 sequence (P21554 whole entry): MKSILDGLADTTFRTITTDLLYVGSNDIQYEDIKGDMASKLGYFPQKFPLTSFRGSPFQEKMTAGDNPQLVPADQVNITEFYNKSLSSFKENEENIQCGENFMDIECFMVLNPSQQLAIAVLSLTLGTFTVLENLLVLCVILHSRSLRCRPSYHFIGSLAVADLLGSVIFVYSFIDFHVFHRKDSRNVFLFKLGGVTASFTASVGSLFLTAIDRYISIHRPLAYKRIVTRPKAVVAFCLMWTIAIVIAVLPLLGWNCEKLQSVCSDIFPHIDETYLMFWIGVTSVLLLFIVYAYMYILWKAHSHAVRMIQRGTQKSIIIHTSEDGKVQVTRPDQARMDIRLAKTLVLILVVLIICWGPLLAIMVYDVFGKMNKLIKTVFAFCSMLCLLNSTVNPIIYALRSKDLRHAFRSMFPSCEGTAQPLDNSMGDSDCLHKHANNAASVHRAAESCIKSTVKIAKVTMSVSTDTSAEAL
Compound,Emax [1],Emax [2],Emax ([3]; filed as agonist),EC50 [4],EC50 [5],EC50 ([6]; read-out: EC50),Ki [7],EC50 [8],Emax ([9]; filed as agonist),Ki [10],Activity [11],Emax [3],Activity [12],EC50 ([6]; read-out: pEC50 (converted)),Emax [9],Activity [13],Activity [14]
CCCCn1cc(C(=O)N[C@@H](Cc2ccccc2)C(N)=O)c2ccccc21,92%,76%,93%,209 nM,40 nM,15500 nM,148 nM,5100 nM,50%,307 nM,–,–,–,–,–,–,–
CCCCCn1cc(C(=O)N[C@H](C(N)=O)C(C)(C)C)c2cccnc21,108%,102%,–,22.2 nM,7.1 nM,147 nM,20.4 nM,5.8 nM,544%,3.94 nM,Non-Toxic,–,–,–,–,–,–
CCCCn1cc(C(=O)N[C@@H](Cc2ccccc2)C(N)=O)c2cccnc21,79%,53%,–,3630 nM,319 nM,> 1050 nM,2190 nM,–,–,538 nM,–,19%,< 50%,1050 nM,< 5%,–,–
CCCCn1nc(C(=O)N[C@H](C(N)=O)C(C)C)c2ccccc21,103%,91%,114%,13.7 nM,4.2 nM,187 nM,6.46 nM,7.4 nM,622%,1.18 nM,–,–,–,–,–,–,–
CCCCn1cc(C(=O)N[C@H](C(N)=O)C(C)C)c2ccccc21,106%,94%,107%,283 nM,28 nM,3300 nM,77.6 nM,53 nM,390%,12.2 nM,–,–,–,–,–,–,–
CCCCn1nc(C(=O)N[C@H](C(N)=O)C(C)(C)C)c2ccccc21,101%,83%,113%,1.79 nM,4.1 nM,19 nM,0.912 nM,0.67 nM,728%,0.299 nM,–,–,–,–,–,Toxic,–
CCCCn1cc(C(=O)N[C@H](C(N)=O)C(C)C)c2cccnc21,100%,88%,104%,4620 nM,202 nM,> 60800 nM,891 nM,1490 nM,44%,501 nM,–,–,–,–,–,–,–
CCCCCn1cc(C(=O)N[C@@H](Cc2ccccc2)C(N)=O)c2cccnc21,78%,52%,–,766 nM,381 nM,> 100000 nM,794 nM,–,–,437 nM,–,30%,< 50%,–,6%,–,–
CCCCn1nc(C(=O)N[C@@H](Cc2ccccc2)C(N)=O)c2ccccc21,99%,71%,95%,17 nM,6.8 nM,1170 nM,39.8 nM,161 nM,216%,25.1 nM,–,–,–,–,–,–,Toxic
CCCCCn1cc(C(=O)c2cccc3ccccc23)c2ccccc21,87%,58%,116%,7.3 nM,22 nM,35.5 nM,9.55 nM,18 nM,310%,2.56 nM,–,–,–,–,–,–,–
CCCCCn1cc(C(=O)N[C@H](C(N)=O)C(C)C)c2cccnc21,93%,70%,112%,694 nM,47 nM,4150 nM,251 nM,101 nM,278%,49.5 nM,–,–,–,–,–,–,–
CCCCn1cc(C(=O)N[C@H](C(N)=O)C(C)(C)C)c2ccccc21,103%,92%,115%,4.44 nM,6 nM,139 nM,1.32 nM,6 nM,756%,1.34 nM,–,–,–,–,–,–,–
CCCCn1cc(C(=O)N[C@H](C(N)=O)C(C)(C)C)c2cccnc21,103%,85%,117%,120 nM,21 nM,2890 nM,40.7 nM,88 nM,406%,15.5 nM,–,–,–,–,–,–,–

# Reference: ChEMBL document CHEMBL5107959, “Structure-activity relationships of valine, tert-leucine, and phenylalanine amino acid-derived synthetic cannabinoid receptor agonists related to ADB-BUTINACA, APP-BUTINACA, and ADB-P7AICA” (RSC Med Chem, 2022)
